In ChEMBL document CHEMBL4251623, “Synthesis and evaluation of 2-(3-arylureido)pyridines and 2-(3-arylureido)pyrazines as potential modulators of Aβ-induced mitochondrial dysfunction in Alzheimer's disease” (Eur J Med Chem, 2018):

How the values were obtained:
Mus musculus [1] = organism: Mus musculus; test: Inhibition of amyloid beta (1 to 42)-induced mPTP opening in mouse HT22 cells assessed as reduction in mitochondrial membrane potential loss by measuring green to red fluorescence ratio at 5 uM preincubated for 10 mins followed by amyloid beta (1 to 42) addition and measured every 1 hr for 3 hrs by JC1 staining based fluorescence assay relative to control; format: cell-based; set-up: scale not given: the % may be the effect or the level left
Method in brief: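 HT-22 cells (30,000/well) were seeded one day before and loaded with 7.5 µM final JC-1 in phenol red-free Opti-MEM for 1 h 15 min at 37 °C, then washed with PBS. Compound (5 µM) was added for 10 min at 37 °C, then Aβ1-42 (5 µM). Red (ex/em 530/580 nm) and green (485/530 nm) fluorescence were read hourly for 3 h. Green/red ratio was expressed versus Aβ alone (100%), as mean of duplicates.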

Mus musculus [2] = organism: Mus musculus; test: Inhibition of amyloid beta (1 to 42)-induced mPTP opening in mouse HT22 cells assessed as neuroprotective activity against amyloid beta (1 to 42)-induced toxicity at 5 uM measured after 24 hrs by MTT assay relative to control; format: cell-based
Method in brief: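 HT-22 cells (5000/well) were pretreated with compound for 10 min, then Aβ1-42 was added, both at 5 µM, for 24 h at 37 °C. Viability was read by MTT (2 h; acidic Triton/isopropanol solubilization; A570). Aβ-treated viability was set to 0 and vehicle to 100% protection; mean of duplicates.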

HT-22 = test: Toxicity in mouse HT22 cells assessed as ATP production level at 5 uM after 7 hrs by luciferase based assay relative to control; format: cell-based; details: ht-22, 7 h
Method in brief: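 HT-22 cells (10,000/well, seeded the day before; DMEM, 10% FBS, 37 °C, 5% CO2) were exposed to compound (5 µM per footnote) without Aβ for 7 h at 37 °C. Cells were lysed in 1% Triton X-100/TBST, equal protein (BCA) was taken, and ATP was measured with a luciferase kit. Result is % ATP production relative to vehicle; mean of duplicates.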

Mus musculus [3] = organism: Mus musculus; test: Inhibition of amyloid beta (1 to 42)-induced mPTP opening in mouse HT22 cells assessed as protection against amyloid beta (1 to 42)-induced deterioration of ATP production by measuring ATP recovery at 5 uM preincubated for 10 mins followed by amyloid beta (1 to 42) addition and measured after 7 hrs relative to control; format: cell-based; set-up: scale not given: the % may be the effect or the level left
Method in brief: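 HT-22 cells (10,000/well, seeded the day before) got compound for 10 min at 37 °C, then Aβ1-42; per footnote, both were at 5 µM. After 7 h at 37 °C, cells were washed, lysed in 1% Triton X-100/TBST and protein-normalized by BCA. ATP was measured with a luciferase kit. Aβ-injured level was set to 0 and vehicle to 100% recovery; mean of duplicates.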

[4] = Cytotoxicity against mouse HT22 cells assessed as cell viability at 5 uM after 24 hrs by MTT assay relative to control; format: cell-based, HT-22; details: read-out: Activity
Method in brief: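 HT-22 cells (5000/well) got compound at 5 µM for 24 h at 37 °C. MTT was added for 2 h, then solubilizer (10% Triton X-100 in isopropanol, 0.1 M HCl) for 1 h at room temperature. Absorbance was read at 570 nm, vehicle-subtracted, and expressed as % viability; mean of duplicates.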

O=C(Nc1ccccc1)Nc1ncccc1OCc1cccc(F)c1
Activity (Mus musculus [1]): 23%

O=C(Nc1cccc(Cl)c1)Nc1ncccc1OCc1cccc(Cl)c1
Activity (Mus musculus [1]): 55%

O=C(Nc1ccccc1)Nc1ncccc1OCc1cccc(Cl)c1
percent protection against Aβ1-42 toxicity (Mus musculus [2]): 31% | Activity (HT-22): 109% | Activity (Mus musculus [3]): 90% | Activity (Mus musculus [1]): 14% | viability at 24 h, 5 µM [4]: 98%

O=C(Nc1cccc(F)c1)Nc1nccnc1OCc1ccccc1
Activity (Mus musculus [1]): 111%

O=C(NCc1ccccc1)Nc1nccnc1OCc1cccc(F)c1
Activity (Mus musculus [1]): 69%

O=C(Nc1cccc(F)c1)Nc1ncccc1OCc1ccc(F)cc1
Activity (Mus musculus [1]): 18%

NC(=O)CN1CCCC1=O [PIRACETAM]
percent protection against Aβ1-42 toxicity (Mus musculus [2]): 29% | Activity (HT-22): 88% | Activity (Mus musculus [3]): 127%

O=C(Nc1ccc(Cl)c(Cl)c1)Nc1ncccc1OCc1ccc(Cl)cc1
Activity (Mus musculus [1]): 47%

Cc1ccc(NC(=O)Nc2ncccc2OCc2cccc(F)c2)cc1
Activity (Mus musculus [1]): 22%

O=C(Nc1cccc(Cl)c1)Nc1ncccc1OCc1ccccc1Cl
percent protection against Aβ1-42 toxicity (Mus musculus [2]): 21% | Activity (HT-22): 124% | Activity (Mus musculus [3]): 91% | Activity (Mus musculus [1]): 25% | viability at 24 h, 5 µM [4]: 84%

O=C(Nc1ccccc1F)Nc1ncccc1OCc1ccccc1Cl
Activity (Mus musculus [1]): 38%

O=C(Nc1cccc(Cl)c1)Nc1ncccc1OCc1ccc(Cl)cc1
Activity (Mus musculus [1]): 46%

O=C(NCc1ccccc1)Nc1ncccc1OCc1cccc(F)c1
Activity (Mus musculus [1]): 9%

O=C(Nc1ccccc1F)Nc1ncccc1OCc1cccc(Cl)c1
percent protection against Aβ1-42 toxicity (Mus musculus [2]): 67% | Activity (HT-22): 104% | Activity (Mus musculus [3]): 43% | Activity (Mus musculus [1]): 11% | viability at 24 h, 5 µM [4]: 115%

O=C(Nc1ccc(Cl)c(Cl)c1)Nc1ncccc1OCc1cccc(Cl)c1
Activity (Mus musculus [1]): 10%

O=C(Nc1cccc(F)c1)Nc1ncccc1OCc1cccc(Cl)c1
percent protection against Aβ1-42 toxicity (Mus musculus [2]): 38% | Activity (HT-22): 99% | Activity (Mus musculus [3]): 69% | Activity (Mus musculus [1]): 13% | viability at 24 h, 5 µM [4]: 91%

O=C(Nc1cccc(F)c1)Nc1ncccc1OCc1ccccc1
Activity (Mus musculus [1]): 13%

O=C(Nc1cccc(Cl)c1)Nc1ncccc1OCc1ccc(F)cc1
Activity (Mus musculus [1]): 91%

O=C(Nc1ccc(Cl)c(Cl)c1)Nc1ncccc1OCc1ccccc1Cl
Activity (HT-22): 123% | Activity (Mus musculus [1]): 36% | viability at 24 h, 5 µM [4]: 60%

O=C(Nc1cccc(F)c1)Nc1ncccc1OCc1ccc(Cl)cc1
Activity (Mus musculus [1]): 15%

O=C(Nc1cccc(F)c1)Nc1nccnc1OCc1cccc(F)c1
Activity (Mus musculus [1]): 98%

O=C(Nc1ccc(C(F)(F)F)cc1)Nc1ncccc1OCc1cccc(F)c1
Activity (Mus musculus [1]): 23%

Cc1ccc(NC(=O)Nc2ncccc2OCc2ccc(Cl)cc2)cc1
Activity (Mus musculus [1]): 44%

O=C(Nc1cccc(F)c1)Nc1ncccc1OCc1cccc(F)c1
Activity (Mus musculus [1]): 34%

O=C(Nc1ccccc1)Nc1ncccc1OCc1ccccc1Cl
Activity (Mus musculus [1]): 80%

O=C(Nc1ccccc1F)Nc1ncccc1OCc1ccc(Cl)cc1
Activity (Mus musculus [1]): 27%

O=C(Nc1ncccc1OCc1cccc(Cl)c1)Nc1cccc2ccccc12
Activity (Mus musculus [1]): 106%

Cc1ccc(NC(=O)Nc2ncccc2OCc2ccccc2Cl)cc1
Activity (Mus musculus [1]): 22%

O=C(Nc1ccccc1F)Nc1ncccc1OCc1cccc(F)c1
Activity (Mus musculus [1]): 23%

O=C(Nc1ccccc1F)Nc1nccnc1OCc1ccccc1
Activity (Mus musculus [1]): 123%

O=C(Nc1ccc(Cl)c(Cl)c1)Nc1ncccc1OCc1cccc(F)c1
Activity (Mus musculus [1]): 35%

O=C(Nc1ccc(Cl)c(Cl)c1)Nc1nccnc1OCc1cccc(F)c1
Activity (Mus musculus [1]): 101%

O=C(Nc1ccc(C(F)(F)F)cc1)Nc1ncccc1OCc1cccc(Cl)c1
Activity (Mus musculus [1]): 27%

Cc1ccc(NC(=O)Nc2nccnc2OCc2cccc(F)c2)cc1
Activity (Mus musculus [1]): 96%

O=C(Nc1ncccc1OCc1ccc(Cl)cc1)Nc1cccc2ccccc12
Activity (Mus musculus [1]): 52%

Cc1ccc(NC(=O)Nc2ncccc2OCc2cccc(Cl)c2)cc1
percent protection against Aβ1-42 toxicity (Mus musculus [2]): 17% | Activity (HT-22): 108% | Activity (Mus musculus [3]): 54% | Activity (Mus musculus [1]): 26% | viability at 24 h, 5 µM [4]: 95%

O=C(Nc1ccc(C(F)(F)F)cc1)Nc1ncccc1OCc1ccc(Cl)cc1
Activity (Mus musculus [1]): 91%

O=C(Nc1cccc(F)c1)Nc1ncccc1OCc1ccccc1Cl
percent protection against Aβ1-42 toxicity (Mus musculus [2]): 14% | Activity (HT-22): 106% | Activity (Mus musculus [3]): 78% | Activity (Mus musculus [1]): 32% | viability at 24 h, 5 µM [4]: 86%

O=C(Nc1ccc(Cl)c(Cl)c1)Nc1ncccc1OCc1ccccc1
Activity (Mus musculus [1]): 19%

O=C(Nc1ccccc1F)Nc1ncccc1OCc1ccccc1
Activity (Mus musculus [1]): 69%

O=C(Nc1ccccc1F)Nc1ncccc1OCc1ccc(F)cc1
Activity (Mus musculus [1]): 27%

O=C(Nc1ncccc1OCc1ccccc1Cl)Nc1cccc2ccccc12
Activity (Mus musculus [1]): 77%
